The source made the active and inactive calls. The rule behind the calls is not given here.
Columns and labels:
[1] = target: T1, Sphingosine 1-phosphate receptor 3 (Homo sapiens, UniProt Q99500); test: Agonist activity at human S1P3 receptor assessed as stimulation of [35S]GTPgammaS binding; assay type: functional
Mus musculus [2] = test: Plasma concentration in mouse assessed as phosphorylated drug level at 1 mg/kg, po after 48 hrs; assay type: ADME, organism-based; parameters: dose 1 mg/kg, route oral; settings: in vivo
Homo sapiens [3] = species: Homo sapiens; test: Ratio of IC50 for human S1P3 receptor to IC50 for human S1P1 receptor
Homo sapiens [4] = species: Homo sapiens; test: Ratio of EC50 for human S1P3 receptor to EC50 for human S1P1 receptor
Mus musculus [5] = test: Immunomodulatory activity in C57BL/6 mouse assessed as lymphopenia at 10 mg/kg, po after 6 hrs by complete blood count analysis; assay type: functional
In short: (§1)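 The amino-alcohol (unphosphorylated) form was given orally to mice, in single doses from 0.3 to 10 mg/kg, with the main screen at 10 mg/kg. Circulating lymphocytes were counted 6 h post-dose. Lymphopenia was expressed as the percent decrease in circulating lymphocytes relative to a time-matched vehicle control group.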

Mus musculus [6] = test: Immunomodulatory activity in po dosed C57BL/6 mouse assessed as lymphopenia after 6 hrs by complete blood count analysis; assay type: functional, organism-based; in short: as §1
Mus musculus [7] = test: Immunomodulatory activity in C57BL/6 mouse assessed as lymphopenia at 3 mg/kg, po after 6 hrs by complete blood count analysis; assay type: functional, organism-based; parameters: dose 3 mg/kg; in short: as §1
[8] = target: T2, Sphingosine 1-phosphate receptor 1 (Homo sapiens, UniProt P21453); test: Displacement of [33P]sphingosine-1-phosphate from human S1P1 receptor
[9] = target: T1, Sphingosine 1-phosphate receptor 3; test: Displacement of [33P]sphingosine-1-phosphate from human S1P3 receptor
[10] = target: T3, Sphingosine 1-phosphate receptor 4 (Homo sapiens, UniProt O95977); test: Displacement of [33P]sphingosine-1-phosphate from human S1P4 receptor
T3 sequence (O95977 whole entry): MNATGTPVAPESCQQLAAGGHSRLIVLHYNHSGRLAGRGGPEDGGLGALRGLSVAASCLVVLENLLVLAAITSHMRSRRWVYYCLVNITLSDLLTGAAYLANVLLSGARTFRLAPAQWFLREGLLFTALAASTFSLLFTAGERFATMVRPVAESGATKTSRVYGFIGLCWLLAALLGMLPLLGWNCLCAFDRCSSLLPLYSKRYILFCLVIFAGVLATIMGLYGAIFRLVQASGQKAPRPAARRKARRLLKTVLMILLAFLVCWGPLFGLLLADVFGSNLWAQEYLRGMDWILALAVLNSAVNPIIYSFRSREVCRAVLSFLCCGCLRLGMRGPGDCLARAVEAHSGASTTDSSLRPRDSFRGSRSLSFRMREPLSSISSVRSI

[11] = target: Sphingosine 1-phosphate receptor 5 (Homo sapiens, UniProt Q9H228); test: Displacement of [33P]sphingosine-1-phosphate from human S1P5 receptor
[12] = target: T2, Sphingosine 1-phosphate receptor 1; test: Agonist activity at human S1P1 receptor assessed as stimulation of [35S]GTPgammaS binding; assay type: functional

Chain of Sphingosine 1-phosphate receptor 5 (Q9H228 whole entry): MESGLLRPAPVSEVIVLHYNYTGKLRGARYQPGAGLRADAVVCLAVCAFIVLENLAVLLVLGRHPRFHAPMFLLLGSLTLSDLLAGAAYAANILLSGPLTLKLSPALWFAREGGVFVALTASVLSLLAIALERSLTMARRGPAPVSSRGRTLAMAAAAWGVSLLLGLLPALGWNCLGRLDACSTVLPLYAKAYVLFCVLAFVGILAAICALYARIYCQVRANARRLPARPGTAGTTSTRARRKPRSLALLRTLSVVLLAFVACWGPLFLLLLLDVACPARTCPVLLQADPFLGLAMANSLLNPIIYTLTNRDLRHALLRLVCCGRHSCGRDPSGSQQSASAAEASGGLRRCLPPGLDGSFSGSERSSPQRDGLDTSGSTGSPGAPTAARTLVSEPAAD
T2 sequence (P21453 whole entry): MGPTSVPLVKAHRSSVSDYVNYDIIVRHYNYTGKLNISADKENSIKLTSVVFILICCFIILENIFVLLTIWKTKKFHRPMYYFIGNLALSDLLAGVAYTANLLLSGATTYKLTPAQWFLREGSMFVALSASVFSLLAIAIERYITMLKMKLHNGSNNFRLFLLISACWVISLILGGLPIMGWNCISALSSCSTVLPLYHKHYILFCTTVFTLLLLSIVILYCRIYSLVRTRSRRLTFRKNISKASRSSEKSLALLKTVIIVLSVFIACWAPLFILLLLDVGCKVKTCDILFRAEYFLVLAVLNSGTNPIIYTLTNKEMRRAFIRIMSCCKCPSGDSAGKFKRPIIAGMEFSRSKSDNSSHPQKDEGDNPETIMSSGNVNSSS
T1 sequence (Q99500 whole entry): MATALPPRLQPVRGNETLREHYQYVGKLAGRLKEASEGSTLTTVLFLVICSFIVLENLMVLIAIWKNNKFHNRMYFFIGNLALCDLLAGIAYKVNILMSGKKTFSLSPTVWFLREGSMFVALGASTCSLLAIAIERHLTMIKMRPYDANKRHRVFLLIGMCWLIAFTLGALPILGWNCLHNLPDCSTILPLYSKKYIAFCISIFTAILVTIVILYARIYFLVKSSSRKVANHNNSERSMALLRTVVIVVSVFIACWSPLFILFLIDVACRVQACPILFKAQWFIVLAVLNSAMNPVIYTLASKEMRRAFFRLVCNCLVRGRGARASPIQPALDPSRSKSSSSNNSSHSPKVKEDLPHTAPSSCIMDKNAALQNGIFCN

SMILES	EC50 [1] [nM]	Cp (Mus musculus [2]) [ng/mL]	Ratio IC50 (Homo sapiens [3])	Ratio EC50 (Homo sapiens [4])	Activity (Mus musculus [5]) [%]	Activity (Mus musculus [6])	Activity (Mus musculus [7])	IC50 [8] [nM]	IC50 [9] [nM]	IC50 [10] [nM]	IC50 [11] [nM]	EC50 [12] [nM]
C[C@](N)(COP(=O)(O)O)C(=O)Nc1ccc(OCCc2ccc(-c3ccccc3)cc2)cc1	120	0.4	190	231	81	Dose-dependent effect	Active	1.05	200	4.17	122	0.52
C[C@](N)(COP(=O)(O)O)c1nc(-c2ccc(OCc3ccc(-c4ccccc4)cc3)cc2)c[nH]1	54.8	–	19	24.9	84	–	–	1.03	20	4.9	9.6	2.2
C[C@](N)(COP(=O)(O)O)c1nc(-c2ccc(OCCCCc3ccccc3)cc2)c[nH]1	117	–	22	16	82	–	–	0.9	20	11.7	12.8	7.3
C[C@](N)(COP(=O)(O)O)c1nc(-c2ccc(OCCCCCc3ccccc3)cc2)c[nH]1	285	–	30	27.9	81	–	–	0.2	6	1.23	3.5	10.2
C[C@](N)(COP(=O)(O)O)c1nc(-c2ccc(OCCc3ccc(-c4ccccc4)cc3)cc2)c[nH]1	> 3000	–	27	> 80.7	60	–	–	7.7	210	26.9	207	37.2
C[C@](N)(COP(=O)(O)O)C(=O)Nc1ccc(OCc2ccc(-c3ccccc3)cc2)cc1	47.3	–	8.4	0.8	28	–	–	2.5	21.1	6.15	104	56.1

From ChEMBL document CHEMBL1138585, “Synthesis and evaluation of arylalkoxy- and biarylalkoxy-phenylamide and phenylimidazoles as potent and selective sphingosine-1-phosphate receptor subtype-1 agonists” (Bioorg Med Chem Lett, 2009)
